# According to the EternaBench riboswitch data:
# Tested on: MS2 coat protein
# Test: apparent Kd, MS2 coat protein; higher = weaker binding; RNA-MaP array; FMN 200 µM where present
# How it was run: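 Designs were transcribed by stalled E. coli RNA polymerase on Illumina sequencing-chip clusters. They were titrated with SNAP-549-labelled MS2 coat protein from 0.7 or 1.5 nM, doubling to 3 µM, in 100 mM Tris-HCl pH 7.5, 80 mM KCl, 4 mM MgCl2, BSA, DTT, yeast tRNA and Tween-20, without and then with constant ligand. The apparent Kd is the median of filtered per-cluster fits after normalisation of green signal to red-channel RNA signal and control-cluster median Fmax.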
# [1] = designed as: ON switch for flavin mononucleotide, no ligand
# [2] = ligand present: flavin mononucleotide, designed as: ON switch for flavin mononucleotide
# [3] = designed as: OFF switch for flavin mononucleotide, no ligand
# [4] = ligand present: flavin mononucleotide, designed as: OFF switch for flavin mononucleotide
sequence,measurement,setting,value
CAUAUCGUAACAGGAUAUAUGAGUCCUACAUGAGGAUCACCCAUGUAGGUGAUCUAACGAGAUUAGUAGAAGGGUUACGAUAUG,apparent Kd,[1],0.0166 µM
same,apparent Kd,[2],0.00868 µM
CUCAAACAUGAGGAUCACCCAUGUGUUGUCAUGGGAGGAUAUCUAAGUUCGUUGUAUUCGGGAGAAGGCCUAUGUC,apparent Kd,[1],0.258 µM
same,apparent Kd,[2],0.0551 µM
AUAGGGUGAGGAUAUCCAUCUGGAUCAGACUAGAUCCUGAUGGAGAAGGCACAUGAGGAUCACCCAUGUGAGUU,apparent Kd,[3],0.125 µM
same,apparent Kd,[4],0.151 µM
CUCUUGUUAGGAUAUCAAACCGGCGGCGGAGCCGCCGGAAGUGAGAAGGGACAUGAGGAUCACCCAUGUAAGAA,apparent Kd,[3],0.0715 µM
same,apparent Kd,[4],0.312 µM
UAGUAUAAGGGCAUUACACAUGAGGAUCACCCAUGUACGUUAGAGGAUAUGCAUUACAGUCGAACGUAGAAGGUUAGAGAAGGG,apparent Kd,[3],0.168 µM
same,apparent Kd,[4],0.157 µM
UGGUACUAGGGAGGAUAUGGGAAGAUACAUGAGGAUCACCCAUGUUUAAGAAUGCCGAGAAGCAACUAGAAGGCCCUAGUACCU,apparent Kd,[1],0.332 µM
same,apparent Kd,[2],0.0195 µM
CAGCUGAAAGUCAGGAUAUCUAGAGCUGCGGCUCUAGAGAAGGGACAUGAGGAUCACCCAUGUGAUCACAGCUG,apparent Kd,[3],1.44 µM
same,apparent Kd,[4],0.15 µM
GCAAAGCCUGACAUGAGGAUCACCCAUGUUAGAUUGUUAUGUCAGGAUAUUGUCUAGACCCUAGACAAGAAGGGAUGCUUUGCU,apparent Kd,[1],0.371 µM
same,apparent Kd,[2],0.0269 µM
UCCCUUAGUGUAAGGAUAUCGUUCCAUUGACGGAGCGAGAAGGUACAUGAGGAUCACCCAUGUGUCAAUGCCGG,apparent Kd,[3],0.02 µM
same,apparent Kd,[4],0.0544 µM
CUUUUGUGAGGAUAUCAGUAGUAAAAUAAUAAAAUUACUACUGAGAAGGCACAUGAGGAUCACCCAUGUUCCUC,apparent Kd,[3],0.0325 µM
same,apparent Kd,[4],0.174 µM
CCCGAGGAAGGAUAUACAUGAGGAUCACCCAUGUGCGUUGGGACUGGCGUAGUCUUCAGUAGAAGGUCCGCGCC,apparent Kd,[3],0.0185 µM
same,apparent Kd,[4],0.0175 µM
GUCAGCUCGUGAGGAUAUACAACACUGCUUCGGCAGUGUAUUAAGACCACAUGAGGAUCACCCAUGUAGAAGGCACGAGCUGAU,apparent Kd,[3],0.00518 µM
same,apparent Kd,[4],0.0143 µM
UGGUACUAGGGAGGAUAUGGGAAGAUACAUGAGGAUCACCCAUGUUUAAGAAUGCCGAGAGGCCACUAGAAGGCCCUAGUACCU,apparent Kd,[1],0.244 µM
same,apparent Kd,[2],0.0124 µM
GUGUUACAUGAGGAUCACCCAUGUUGUUUUAGAUAAGGAUAUAUGGUAACGAGAGAAAUAAUAGAAGGUAUUAGGC,apparent Kd,[1],0.0334 µM
same,apparent Kd,[2],0.0231 µM
AGUACAUCAGGAUAUACAUGAAAGAUCAUCAUGACCUUUCUACAUGAGGAUCACCCAUGUAGAAGGGAUGUACA,apparent Kd,[3],0.0202 µM
same,apparent Kd,[4],0.038 µM
UUAUGUUUUGUAGGAUAUCAUUAGAUUUGUAAUUUAAUUGUAAUUUAGAUAUGAGAAGGACAUUUACAUGAGGAUCACCCAUGU,apparent Kd,[3],0.0161 µM
same,apparent Kd,[4],0.0115 µM
UGCUACUAGGGAGGAUAUGGGAAGAUACAUGAGGAUCACCCAUGUUUAAGAAUGCCGAGAGGCAACUAGAAGGCCCUAGUACCU,apparent Kd,[1],0.401 µM
same,apparent Kd,[2],0.0221 µM
GUUUGACAUGAGGAUCACCCAUGUAAGGAUAUACGAGUAGCUGCUAGGUAGUUAGUAUGUAGAAGGUGCGUGUU,apparent Kd,[3],0.0657 µM
same,apparent Kd,[4],0.0626 µM
UCGCCAGGUACAGGAUAUGUGGAUCAGUCAAGUAAUUUGCUGAACAUGAGGAUCACCCAUGUAUCACAGAAGGGUGCCUCAAAA,apparent Kd,[1],0.173 µM
same,apparent Kd,[2],0.00841 µM
AAUUACAUGUAGAAGGUACUUAAUUAAGUGUUGUAAGGAUAUACCAAUUUAUUAGAUUUAAAGAUACAUGAGGAUCACCCAUGU,apparent Kd,[1],0.0121 µM
same,apparent Kd,[2],0.00976 µM
GCAUUUGAAGGAUAUGUCUUCGGAAACAUGAGGAUCACCCAUGUAAUACUCAUAUCACGGACAGAAGGUCAGGGUC,apparent Kd,[3],0.0352 µM
same,apparent Kd,[4],0.0409 µM
UUAAUGUGAGGAUAUCAGGUGUGCUAGCGUACUGGUACAUCUGAGAAGGCACAUGAGGAUCACCCAUGUUCUUC,apparent Kd,[3],0.037 µM
same,apparent Kd,[4],0.135 µM
GGUUACAUCGGAGGAUAUCAUGUAAAUACAUGAGGAUCACCCAUGUCGAUGGAGACAUCGGAGAUUGAGAAGGCCGAUGUACCG,apparent Kd,[1],0.17 µM
same,apparent Kd,[2],0.00797 µM
GGGUACAUCGGAGGAUAUCAUGGAAAUACAUGAGGAUCACCCAUGUCGAUGGAGACAUCGGAGAUUGAGAAGGCCGAUGUACCG,apparent Kd,[1],0.0273 µM
same,apparent Kd,[2],0.00638 µM
AUUAGUAAUAAGGAUAUCACUAGCUGCGGCUAGUGAGAAGGUAUUACAUGAGGAUCACCCAUGUGAUUAAUUAA,apparent Kd,[3],0.0764 µM
same,apparent Kd,[4],0.418 µM
AUAUUGUGAGGAUAUGAACUUAGUAUCGAAAGUUACUAAGUUCAGAAGGCACAUGAGGAUCACCCAUGUUUCUC,apparent Kd,[3],0.0721 µM
same,apparent Kd,[4],0.972 µM
CCAGACGUAGGAUAUACAUUUGGGUAAUCCCGCGGAUAAUUACAUGAGGAUCACCCAUGUAGAAGGGCGGUAAA,apparent Kd,[3],0.0387 µM
same,apparent Kd,[4],0.028 µM
GAGGUAUUCGUAGGAUAUCCGUCGCCACCGUGUGGAGAAGGACGAACAUGAGGAUCACCCAUGUAUCAUGGUGUGGACGCUGUC,apparent Kd,[3],0.0618 µM
same,apparent Kd,[4],0.0617 µM
UCGCUGCGAGGAUAUACAUGAGGAUCACCCAUGUACGGGUCCGGGUCUAAGUUGAUAAGUAGAAGGCGCAGUGA,apparent Kd,[3],0.125 µM
same,apparent Kd,[4],0.112 µM
UUGGACGUCGUAGGAUAUGGAGGAUAUUCCUACAUGAGGAUCACCCAUGUUGACAUGGAAGAAGGACAGAAGGACGAUGUCCAU,apparent Kd,[1],0.0101 µM
same,apparent Kd,[2],0.00414 µM
AUGAGUAAAGCAGGAUAUCUAUUGUCUCAGUAACAUGAGGAUCACCCAUGUAGAGAAGGGCUUAGUCAUUCACUUCGGAGUUGU,apparent Kd,[3],0.0148 µM
same,apparent Kd,[4],0.038 µM
UGAGCCUCGUGAGGAUAUACAUGAGGAUCACCCAUGUAAAUGAAAGAUACGUCGAAACGACGAAUGUAGAAGGCACGAGGCUCA,apparent Kd,[3],0.0184 µM
same,apparent Kd,[4],0.0613 µM
GGAGCACGCACAGGAUAUCCGGCGGCGCUCGUCGGAGAAGGGUGACAUGAGGAUCACCCAUGUACGUGCAACUCGGUUUGAGAG,apparent Kd,[1],0.105 µM
same,apparent Kd,[2],0.0492 µM
UAAUAUCUGUAGGAUAUCGGUGGAGCACACGUAUGAGAAGGGCAGACAUGAGGAUCACCCAUGUAUAGGGUCCG,apparent Kd,[3],0.0268 µM
same,apparent Kd,[4],0.041 µM
GUAAACCUAGGAUAUACAUGAGGAUCACCCAUGUAAAGUUUCGUAAAAAGAUAAUCGAGUAGAAGGAGGUAGAU,apparent Kd,[3],0.0215 µM
same,apparent Kd,[4],0.0234 µM
GGGUACAUCGGAGGAUAUCAAGUAAAUACAUGAGGAUCACCCAUGUCGAUGGAGACAUCGGAGAUUGAGAAGGCCGAUGUACCG,apparent Kd,[1],0.006 µM
same,apparent Kd,[2],0.00542 µM
GGUGGCUUCACAGGAUAUCCCGAGCCAAACAUGAGGAUCACCCAUGUGCUGGUAUUAAAAUUUGCGGAGAAGGGUGGUUCACGU,apparent Kd,[1],0.154 µM
same,apparent Kd,[2],0.0741 µM
GUAUAUCACUAAGGAUAUCUGUAAUUUGUUGAAACAUGAGGAUCACCCAUGUUCAUGAAUUUAUAGGAGAAGGUAGAGAUAUAC,apparent Kd,[1],0.00424 µM
same,apparent Kd,[2],0.00415 µM
GGAUGACAAAGUCAUCCUAUUCGAACAUGAGGAUCACCCAUGUAGGAUAUGCUACUCAAAGAGUAGCAGAAGGACAUGUGCCUU,apparent Kd,[3],0.0326 µM
same,apparent Kd,[4],0.178 µM
CGUGCAUAUGUAGGAUAUGGUUAUCUAUGUCUAGUUACUAGACAUAGAUAACCAGAAGGACAUGAGGAUCACCCAUGUAGCACG,apparent Kd,[3],0.0097 µM
same,apparent Kd,[4],0.0174 µM
GUCAGCUCGUGAGGAUAUACAUGUGCUGGAUACAGCACUAUUAUGUUCACAUGAGGAUCACCCAUGUAGAAGGCACGAGCUGAU,apparent Kd,[3],0.0162 µM
same,apparent Kd,[4],0.0217 µM
CAGUACUGAGGAUAUACAUGAGGAUCACCCAUGUGUUCCUUGUAGGAUAUGCGCAAAAGUAGAAGGCAGAAGGACAUGUGCCUA,apparent Kd,[3],0.00748 µM
same,apparent Kd,[4],0.00645 µM
AACAGGACAGGAUAUACAUGAGGAUCACCCAUGUAGGAAUUAAGCAGCGUACCACACAGUAGAAGGGUCAUGGA,apparent Kd,[3],0.0355 µM
same,apparent Kd,[4],0.0346 µM
UUUAUAAAUUAGAAGGCGAGAUAAAAUACAAUAGACAUGAGGAUCACCCAUGUGUACCCAUGUUUUGAGGAUAUAGUCAUAUAU,apparent Kd,[1],0.804 µM
same,apparent Kd,[2],0.536 µM
UUGGACGUCGUAGGAUAUGUAGGAUAUUCCUACAUGAGGAUCACCCAUGUUGACAUGGAAGAAGGACAGAAUGACGAUGUCCAU,apparent Kd,[1],0.374 µM
same,apparent Kd,[2],0.00551 µM
CUGCUCCGUGUAGGAUAUCCGGGCAACCAAUCCGGAGAAGGACAUGAGGAUCACCCAUGUAUGUUAUUAUCACGUGAAGCGUCC,apparent Kd,[3],0.023 µM
same,apparent Kd,[4],0.0253 µM
GGAAGACAAAGUCUUCCAUUACGAACAUGAGGAUCACCCAUGUAGGAUAUGCUUCUCAAAGAGAAGCAGAAGGACAUGUGUCUU,apparent Kd,[3],0.0266 µM
same,apparent Kd,[4],0.134 µM
AAGUAUGGAGGAUAUACAUGGAUAUACAUUCAUGUGGACCUACAUGAGGAUCACCCAUGUAGAAGGCCAUAAUA,apparent Kd,[3],0.0307 µM
same,apparent Kd,[4],0.0166 µM
